≈ marks a conversion by molar mass, not a printed value. Values belong to the compound of their own block, whether it stands above or below them. Calls of active or inactive are those of the source. No cut-off for these calls is given here.
Key:
Leishmania donovani = test: Antileishmanial activity against Leishmania donovani promastigotes after 72 hrs by almar blue assay; format: functional, organism-based
Candida albicans = test: Antimicrobial activity against Candida albicans ATCC 90028; format: functional, organism-based
Plasmodium berghei [1] = test: Antimalarial activity as reduced parasitaemia day 7 in Plasmodium berghei NK65 infected mice (Mus musculus) at 10 mg/kg peroral dose […] […]; format: functional; parameters: scale not given: the % may be the effect or the level left; details: route oral
In short: (§1)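 Peters 4-day suppressive test. Male Swiss Webster mice (18-20 g), 5 per group, infected ip with 2 X10^7 P. berghei NK-65 parasitized red cells. Compounds in 0.1N HCl given orally about 2 h post-infection, once daily on days 0-2; vehicle and β-arteether control groups. Parasitemia followed on Giemsa-stained tail blood smears up to day 28.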

[2] = Cytotoxicity against african green monkey Vero cells after 48 hrs by neutral red assay; format: cell-based; details: chlorocebus sabaeus
In short: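 Vero monkey kidney cells seeded at 25,000 cells/well and grown 24 h, then given samples at several concentrations for 48 h. Viable cells were counted by neutral red. IC50 was taken from dose-response curves, with doxorubicin as positive control.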

Plasmodium berghei [3] = test: Antimalarial activity as reduced parasitaemia at day 7 in Plasmodium berghei NK65 infected mice (Mus musculus) at 30 mg/kg peroral dose […] post infection; format: functional; parameters: scale not given: the % may be the effect or the level left; details: route oral; in short: as §1
Plasmodium berghei [4] = test: Antimalarial activity as reduced parasitaemia on day 10 in Plasmodium berghei NK65 infected mice (Mus musculus) at 10 mg/kg peroral dose […] post infection; format: functional; parameters: scale not given: the % may be the effect or the level left; details: route oral; in short: as §1
Plasmodium berghei [5] = test: Antimalarial activity as reduced parasitaemia at day 14 in Plasmodium berghei NK65 infected mice (Mus musculus) at 30 mg/kg peroral dose once daily for 3 days post infection; parameters: scale not given: the % may be the effect or the level left; details: route oral
Plasmodium berghei [6] = test: Antimalarial activity as reduced parasitaemia at day 14 in Plasmodium berghei NK65 infected mice (Mus musculus) at 10 mg/kg peroral dose […]; format: functional; parameters: scale not given: the % may be the effect or the level left; details: route oral; in short: as §1
Plasmodium berghei [7] = test: Antimalarial activity as reduced parasitaemia at day 10 in Plasmodium berghei NK65 infected mice (Mus musculus) at 30 mg/kg peroral dose […] post infection; format: functional; parameters: scale not given: the % may be the effect or the level left; details: route oral; in short: as §1
[8] = system: Mycobacterium intracellulare; test: Antimicrobial activity against Mycobacterium intracellular ATCC 23068; format: functional, organism-based
In short: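 M. intracellulare ATCC 23068 tested by a modified Franzblau method. […] Fluorescence read at 544ex/590em before and after incubation.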

Staphylococcus aureus = test: Antimicrobial activity against methicillin-resistant Staphylococcus aureus ATCC 43300; format: functional, organism-based
Plasmodium falciparum [9] = test: Antimalarial activity against chloroquine-sensitive Plasmodium falciparum D6 as LDH activity; format: functional, organism-based
In short: (§2)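 Red cells infected with P. falciparum D6 or W2 (2% parasitemia, 2% hematocrit, RPMI 1640 with 10% human serum and 60 µg/mL amikacin) added to serially diluted samples. Gassed with 90% N2/5% O2/5% CO2 and held 37 °C for 72 h. Parasite LDH read with Malstat plus NBT/PES at 650 nm. IC50 from dose-response curves; artemisinin and chloroquine controls.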

Vero = test: Cytotoxicity against african green monkey Vero cells at 4.76 ug/ml after 48 hrs by neutral red assay; format: functional, cell-based; details: Chlorocebus sabaeus
Cryptococcus neoformans = test: Antimicrobial activity against Cryptococcus neoformans ATCC 90113; format: functional, organism-based
Plasmodium falciparum [10] = test: Antimalarial activity against chloroquine-resistant Plasmodium falciparum W2 by LDH activity; format: functional, organism-based; in short: as §2
[11] = target: Glycogen synthase kinase-3 beta (Homo sapiens, UniProt P49841); test: Inhibition of GSK3-beta
[12] = target: Glycogen synthase kinase-3 alpha (Homo sapiens, UniProt P49840); test: Inhibition of GSK3alpha
Sequence of Glycogen synthase kinase-3 alpha (P49840 whole entry): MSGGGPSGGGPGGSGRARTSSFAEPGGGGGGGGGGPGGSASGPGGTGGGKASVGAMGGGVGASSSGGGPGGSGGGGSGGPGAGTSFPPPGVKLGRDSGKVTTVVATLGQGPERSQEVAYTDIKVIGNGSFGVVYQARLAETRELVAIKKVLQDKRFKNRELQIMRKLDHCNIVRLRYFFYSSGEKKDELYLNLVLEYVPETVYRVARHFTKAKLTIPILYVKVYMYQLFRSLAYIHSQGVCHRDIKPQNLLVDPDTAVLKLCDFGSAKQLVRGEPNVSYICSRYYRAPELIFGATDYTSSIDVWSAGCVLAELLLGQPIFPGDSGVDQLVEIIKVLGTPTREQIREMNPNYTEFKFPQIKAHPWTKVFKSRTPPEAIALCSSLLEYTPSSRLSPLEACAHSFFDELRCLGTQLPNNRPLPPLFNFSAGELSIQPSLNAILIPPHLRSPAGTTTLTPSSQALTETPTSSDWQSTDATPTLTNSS

Sequence of Glycogen synthase kinase-3 beta (P49841 whole entry): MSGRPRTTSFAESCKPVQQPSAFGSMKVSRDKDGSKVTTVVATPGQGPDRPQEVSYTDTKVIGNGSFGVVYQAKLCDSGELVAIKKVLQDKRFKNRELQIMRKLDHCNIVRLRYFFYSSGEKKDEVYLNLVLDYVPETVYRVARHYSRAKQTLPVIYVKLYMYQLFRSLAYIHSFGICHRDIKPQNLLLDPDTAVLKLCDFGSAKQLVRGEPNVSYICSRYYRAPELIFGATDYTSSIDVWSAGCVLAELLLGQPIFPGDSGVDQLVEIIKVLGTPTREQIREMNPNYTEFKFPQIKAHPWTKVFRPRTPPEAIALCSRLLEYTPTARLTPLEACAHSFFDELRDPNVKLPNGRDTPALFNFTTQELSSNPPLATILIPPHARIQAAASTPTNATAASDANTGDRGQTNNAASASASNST

Structure (SMILES): Oc1cccc2c1[nH]c1c(C3=C[C@@]4(O)CC/C=C\CCCCN5CC[C@@H]3[C@]3(C[C@@H]6/C=C\CCCCN6[C@H]34)C5)nccc12
IC90 (Leishmania donovani): 11 µg/mL (≈ 19.5 µM)
IC50 (Candida albicans): 10 µg/mL (≈ 17.7 µM)
MIC (Candida albicans): 5 µg/mL (≈ 8.85 µM)
Activity (Plasmodium berghei [1]): 57%
CC50 at 48 h [2]: 1.1 µg/mL (≈ 1.95 µM)
Activity (Plasmodium berghei [3]): 100%
Activity (Plasmodium berghei [4]): 35%
Activity (Plasmodium berghei [5]): 67%
Activity (Plasmodium berghei [6]): 32%
Activity (Plasmodium berghei [7]): 83%
IC50 [8]: 0.25 µg/mL (≈ 0.443 µM)
MIC [8]: 0.31 µg/mL (≈ 0.549 µM)
IC50 (Staphylococcus aureus): 6.5 µg/mL (≈ 11.5 µM)

Structure (SMILES): CC(=O)Oc1cccc2c1[nH]c1c(C3=C[C@@]4(OC(C)=O)CC/C=C\CCCCN5CC[C@@H]3[C@]3(C[C@@H]6/C=C\CCCCN6[C@H]34)C5)nccc12 [8,12-DIACETOXYMANZAMINE A]
IC50 (Plasmodium falciparum [9]): 1.3 µg/mL (≈ 2 µM)
IC50 (Leishmania donovani): 16 µg/mL (≈ 24.7 µM)
IC90 (Leishmania donovani): 35 µg/mL (≈ 53.9 µM)
IC50 (Candida albicans): > 20 µg/mL
Activity (Vero): inactive
IC50 (Cryptococcus neoformans): > 20 µg/mL
MIC (Cryptococcus neoformans): 10 µg/mL (≈ 15.4 µM)
IC50 [8]: 4.5 µg/mL (≈ 6.94 µM)
IC50 (Plasmodium falciparum [10]): 1.2 µg/mL (≈ 1.85 µM)
IC50 (Staphylococcus aureus): 2 µg/mL (≈ 3.08 µM)
MIC (Staphylococcus aureus): 5 µg/mL (≈ 7.71 µM)

Structure (SMILES): CC(=O)Oc1cccc2c1[nH]c1c(C3=C[C@@]4(O)CC/C=C\CCCCN5CC[C@@H]3[C@]3(C[C@@H]6/C=C\CCCCN6[C@H]34)C5)nccc12 [8-ACETOXYMANZAMINE A]
IC50 (Plasmodium falciparum [9]): 0.0096 µg/mL (≈ 0.0158 µM)
IC50 (Leishmania donovani): 3.4 µg/mL (≈ 5.6 µM)
IC90 (Leishmania donovani): 7 µg/mL (≈ 11.5 µM)
IC50 (Candida albicans): 1.5 µg/mL (≈ 2.47 µM)
MFC (Candida albicans): 5 µg/mL (≈ 8.24 µM)
MIC (Candida albicans): 2.5 µg/mL (≈ 4.12 µM)
Activity (Plasmodium berghei [1]): 61%
CC50 at 48 h ([2]; read-out: TC50): 370 µg/mL (≈ 610 µM)
Activity (Plasmodium berghei [3]): 93%
Activity (Plasmodium berghei [4]): 51%
Activity (Plasmodium berghei [5]): 48%
IC50 (Cryptococcus neoformans): 1.5 µg/mL (≈ 2.47 µM)
MFC (Cryptococcus neoformans): 5 µg/mL (≈ 8.24 µM)
MIC (Cryptococcus neoformans): 2.5 µg/mL (≈ 4.12 µM)
Activity (Plasmodium berghei [6]): 8%
Activity (Plasmodium berghei [7]): 84%
IC50 [8]: 0.1 µg/mL (≈ 0.165 µM)
MBC [8]: > 20 µg/mL
MIC [8]: 0.16 µg/mL (≈ 0.264 µM)
IC50 (Plasmodium falciparum [10]): 0.03 µg/mL (≈ 0.0494 µM)
IC50 (Staphylococcus aureus): 0.5 µg/mL (≈ 0.824 µM)
MFC (Staphylococcus aureus): 20 µg/mL (≈ 33 µM)

Structure (SMILES): COc1cccc2c1[nH]c1c(C3=C[C@@]4(O)CC/C=C\CCCCN5CC[C@@H]3[C@]3(C[C@@H]6/C=C\CCCCN6[C@H]34)C5)nccc12 [8-METHOXYMANZAMINE A]
IC50 (Plasmodium falciparum [9]): 0.037 µg/mL (≈ 0.0639 µM)
IC50 (Leishmania donovani): 5 µg/mL (≈ 8.64 µM)
IC90 (Leishmania donovani): 24 µg/mL (≈ 41.5 µM)
IC50 (Candida albicans): 3 µg/mL (≈ 5.18 µM)
MFC (Candida albicans): > 20 µg/mL
MIC (Candida albicans): 10 µg/mL (≈ 17.3 µM)
CC50 at 48 h ([2]; read-out: TC50): 980 µg/mL (≈ 1690 µM)
IC50 (Cryptococcus neoformans): 2 µg/mL (≈ 3.46 µM)
IC50 [8]: 0.15 µg/mL (≈ 0.259 µM)
MBC [8]: 20 µg/mL (≈ 34.6 µM)
MIC [8]: 0.63 µg/mL (≈ 1.09 µM)
IC50 (Plasmodium falciparum [10]): 0.047 µg/mL (≈ 0.0812 µM)
IC50 (Staphylococcus aureus): 0.55 µg/mL (≈ 0.95 µM)
MFC (Staphylococcus aureus): > 20 µg/mL
MIC (Staphylococcus aureus): > 20 µg/mL

Structure (SMILES): C[C@@H]1[C@H](O)[C@@H](C)/C=C/C=C/C=C/C=C/C=C/C=C/C=C/[C@H](O[C@@H]2O[C@H](C)[C@@H](O)[C@H](N)[C@@H]2O)C[C@@H]2O[C@](O)(C[C@@H](O)C[C@@H](O)[C@H](O)CC[C@@H](O)C[C@@H](O)CC(=O)O[C@H]1C)C[C@H](O)[C@H]2C(=O)O [AMPHOTERICIN B]
IC50 (Leishmania donovani): 0.4 µg/mL (≈ 0.433 µM)
IC90 (Leishmania donovani): 0.36 µg/mL (≈ 0.39 µM)
IC50 (Candida albicans): 0.1 µg/mL (≈ 0.108 µM)
MIC (Candida albicans): 0.63 µg/mL (≈ 0.682 µM)
IC50 (Cryptococcus neoformans): 1 µg/mL (≈ 1.08 µM)
MFC (Cryptococcus neoformans): 2.5 µg/mL (≈ 2.71 µM)
MIC (Cryptococcus neoformans): 2.5 µg/mL (≈ 2.71 µM)

Structure (SMILES): C[C@@H]1CC[C@H]2[C@@H](C)C(=O)O[C@@H]3O[C@@]4(C)CC[C@@H]1[C@]32OO4 [ARTEMISININ]
IC50 (Plasmodium falciparum [9]): 0.0043 µg/mL (≈ 0.0152 µM)
IC50 (Plasmodium falciparum [10]): 0.0044 µg/mL (≈ 0.0156 µM)

Structure (SMILES): O=C(O)c1cn(C2CC2)c2cc(N3CCNCC3)c(F)cc2c1=O [CIPROFLOXACIN]
MBC [8]: > 20 µg/mL
MIC [8]: 0.5 µg/mL (≈ 1.51 µM)
MFC (Staphylococcus aureus): 1 µg/mL (≈ 3.02 µM)
MIC (Staphylococcus aureus): 0.25 µg/mL (≈ 0.754 µM)

Structure (SMILES): O[C@]12C=C(c3nccc4c3[nH]c3ccccc34)[C@@H]3CCN(CCCC/C=C\CC1)C[C@@]31C[C@@H]3/C=C\CCCCN3[C@H]12 [MANZAMINE A]
IC90 (Leishmania donovani): 1.8 µg/mL (≈ 3.28 µM)
Activity (Plasmodium berghei [1]): 100%
CC50 at 48 h ([2]; read-out: TC50): 680 µg/mL (≈ 1240 µM)
Activity (Plasmodium berghei [4]): 100%
IC50 [11]: 10 µM
MIC (Cryptococcus neoformans): 10 µg/mL (≈ 18.2 µM)
Activity (Plasmodium berghei [6]): 90%
MIC [8]: 0.63 µg/mL (≈ 1.15 µM)
IC50 [12]: 25 µM
IC50 (Plasmodium falciparum [10]): 0.005 µg/mL (≈ 0.00911 µM)

IC50 (Leishmania donovani): 0.9 µg/mL (≈ 2.64 µM)
IC90 (Leishmania donovani): 1.8 µg/mL (≈ 5.29 µM)
Structure (SMILES): N=C(N)c1ccc(OCCCCCOc2ccc(C(=N)N)cc2)cc1 [PENTAMIDINE]
